In publication PMC6242712 (ChemMedChem, 2018):
Like-named read-outs stand apart in the source and are kept apart here.

Key:
[1] = biological target: T1, PDI (Homo sapiens, UniProt P07237); test: PDI-catalyzed insulin reduction; format: biochemical
[2] = test system: A172 cells; test: MTT growth inhibition assay, A172; settings: Homo sapiens, A 172, 72 h, read-out: IC50, cytotoxicity A172
[3] = test system: NU04 cells; test: MTT growth inhibition assay, NU04; settings: Homo sapiens, 72 h, read-out: IC50, cytotoxicity NU04
[4] = test system: U118MG cells; test: MTT growth inhibition assay, U118MG; settings: Homo sapiens, U-118-MG, 72 h, read-out: IC50, cytotoxicity U118MG
[5] = test system: U87MG cells; test: MTT growth inhibition assay, U87MG; settings: for IC50: read-out: IC50, cytotoxicity U87MG; for Effect on cell growth: in words
[6] = test system: U87MG cells; test: Bru-seq nascent RNA sequencing; format: cell-based, human; settings: 1 μM, 4 hours
In short: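 U87MG cells plated on day 1, given fresh medium on day 5, then exposed to test compound (1 μM) or DMSO for 4 h. Bromouridine (2 mM final) labelled nascent RNA during the last 30 min. Total RNA was isolated in TRIzol, and BrU-RNA was isolated, sequenced and mapped. Genes >300 bp with mean RPKM >0.5 (7,770 genes) were ranked by fold change vs DMSO.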

[7] = test system: glioblastoma cells; test: MTT growth inhibition of 35G8 combined with Z-VAD-FMK, necrostatin-1 or NAC; format: cell-based, human
[8] = test system: U87MG cells; test: Western blot of protein expression; format: cell-based, human; settings: 24-hour treatment
In short: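 U87MG cells were treated with test compound (1 or 2 μM) or vehicle for 24 h. 50 μg protein on 10% gels (12% for LC3B, DDIT3), transferred to PVDF. GAPDH loading control; triplicate experiments.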

[9] = biological target: T2, GRP78 (Homo sapiens, UniProt P11021); test: Cellular thermal shift assay; format: cell-based; settings: U87MG cells, 2 hours
In short: (§1)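 U87MG cells (2 × 10^6 per 100 mm dish) were attached overnight, then treated with test compound (0.5, 1.0 or 2.0 μM) or DMSO for 2 h at 37 °C, 5% CO2. Cells were trypsinized, washed in DPBS and aliquoted. Aliquots were heated at set temperatures for 3 min, held 3 min at room temperature and freeze-thawed twice. Cleared supernatants were run on 10% SDS-PAGE and Western blotted.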

[10] = biological target: T3, GSTO1 (Homo sapiens, UniProt P78417); test: DARTS assay in U87MG cell lysates, GSTO1; format: binding; settings: 100 μM compound, U87MG lysate
T3 sequence (P78417 1-241): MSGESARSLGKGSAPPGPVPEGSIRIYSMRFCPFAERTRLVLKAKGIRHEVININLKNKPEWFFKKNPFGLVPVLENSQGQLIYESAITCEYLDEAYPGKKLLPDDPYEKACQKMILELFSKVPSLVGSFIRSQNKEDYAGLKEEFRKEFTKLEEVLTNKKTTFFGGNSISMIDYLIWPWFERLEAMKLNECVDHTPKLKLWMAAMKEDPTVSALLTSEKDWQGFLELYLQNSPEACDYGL
In short: (§2)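 U87MG cells at 80–85% confluence were lysed on ice for 10 min (150 mM NaCl, 1% NP-40, 0.5% deoxycholate, 50 mM Tris pH 8.0) and cleared at 18,000 × g. Lysate (5 mg/ml) was incubated with 100 μM test compound or DMSO for 30 min at RT. Pronase (0, 0.005, 0.01, 0.02 μg/μL) was added for 30 min at RT and stopped with protease inhibitors on ice. 20 μg protein was Western blotted; three independent experiments.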

[11] = test system: U87MG cells; test: MTT cell viability with or without deferoxamine; format: cell-based; settings: Homo sapiens, U-87 MG, 12 h, read-out: IC50, cell viability, used alone
[12] = biological target: T2, GRP78; test: DARTS assay in U87MG cell lysates, GRP78; format: binding; settings: 100 μM compound, U87MG lysate
In short: as §2

[13] = test system: U87MG cells; test: ROS detection assay; format: cell-based, human; settings: 5 μM, 24 hours; comparable to 100 μM hydrogen peroxide
In short: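 Trypsinized U87MG cells were loaded in suspension with 20 μM H2DCFDA for 30 min at 37 °C, washed, plated at 20,000 cells/well, rested 30 min, then treated. Fluorescence (493/523 nm) was read at 4, 6 and 24 h. Hydrogen peroxide (500, 100, 20 μM) served as reference. Means ± standard deviation of three independent experiments.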

[14] = biological target: T1, PDI; test: Cellular thermal shift assay; format: cell-based; settings: U87MG cells, 2 hours
In short: as §1

[15] = biological target: T4, glutathione-transferase Omega 1 (GSTO1) (Homo sapiens, UniProt P78417); test: Cellular thermal shift assay; format: cell-based; settings: U87MG cells, 2 hours
T4 sequence (P78417 1-241): T3 sequence (P78417 1-241)
In short: as §1

[16] = biological target: T1, PDI; test: DARTS assay in U87MG cell lysates, PDI; format: binding; settings: 100 μM compound, U87MG lysate
In short: as §2

[17] = test system: PDI; settings: reversible PDI modulator; cited from earlier work
[18] = test system: U118MG cells
[19] = test system: U87MG cells
[20] = test system: A172 cells
[21] = test system: NU04 cells

T2 sequence (P11021 19-654): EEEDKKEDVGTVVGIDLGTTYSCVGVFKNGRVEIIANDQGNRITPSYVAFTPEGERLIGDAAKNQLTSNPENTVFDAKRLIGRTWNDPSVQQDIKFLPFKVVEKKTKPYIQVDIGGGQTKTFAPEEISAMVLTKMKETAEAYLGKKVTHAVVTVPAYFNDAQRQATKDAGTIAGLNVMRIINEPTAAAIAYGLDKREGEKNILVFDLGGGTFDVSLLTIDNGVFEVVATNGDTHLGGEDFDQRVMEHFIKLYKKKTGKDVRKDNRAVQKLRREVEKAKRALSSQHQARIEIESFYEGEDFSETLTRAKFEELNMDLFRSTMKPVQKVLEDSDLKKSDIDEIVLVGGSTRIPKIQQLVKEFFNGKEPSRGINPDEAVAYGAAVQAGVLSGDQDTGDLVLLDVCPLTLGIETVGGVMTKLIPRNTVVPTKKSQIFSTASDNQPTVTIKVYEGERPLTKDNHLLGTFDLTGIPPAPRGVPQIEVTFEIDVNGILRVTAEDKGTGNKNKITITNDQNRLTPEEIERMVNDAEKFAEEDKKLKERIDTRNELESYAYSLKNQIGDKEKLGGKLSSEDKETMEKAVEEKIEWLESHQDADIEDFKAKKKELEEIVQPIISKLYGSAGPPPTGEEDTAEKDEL
T1 sequence (P07237 18-508): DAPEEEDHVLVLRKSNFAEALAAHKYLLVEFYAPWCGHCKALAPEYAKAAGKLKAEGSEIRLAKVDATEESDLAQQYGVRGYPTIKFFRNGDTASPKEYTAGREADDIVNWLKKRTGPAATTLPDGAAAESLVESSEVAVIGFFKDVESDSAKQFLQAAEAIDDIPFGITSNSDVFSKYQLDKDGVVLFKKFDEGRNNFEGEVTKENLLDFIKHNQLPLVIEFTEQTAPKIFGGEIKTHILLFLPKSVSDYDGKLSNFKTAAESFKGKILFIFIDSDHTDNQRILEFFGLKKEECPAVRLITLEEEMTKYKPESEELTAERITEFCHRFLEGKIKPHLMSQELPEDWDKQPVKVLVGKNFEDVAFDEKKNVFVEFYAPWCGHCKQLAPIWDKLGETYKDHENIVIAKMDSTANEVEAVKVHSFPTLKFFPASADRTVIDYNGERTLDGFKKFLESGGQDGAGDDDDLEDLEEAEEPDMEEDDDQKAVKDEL

`COc1ccc(-c2nn(C)c3nc(=O)n(C)c(=O)c-3[n+]2[O-])cc1` [Compound 5d, 3-(4-Methoxyphenyl)-1,6-dimethyl-5,7-dioxo-1,5,6,7-tetrahydropyrimido[5,4-e][1,2,4]triazine 4-oxide] showed an IC50 [1] of 0.42 ± 0.07 µM, an IC50 [2] of 1.7 ± 0.1 µM and an IC50 [3] of 1.5 ± 0.7 µM. For the same compound, the IC50 [4] was 4.3 ± 0.1 µM and the IC50 ([5]; Homo sapiens, U-87 MG, 72 h) was 1.9 ± 0.7 µM.

In the case of `Cn1ncnc2c(=O)n(C)c(=O)nc1-2` [NC72], the IC50 ([5]; MTT, 72 hours) is reported as 0.5 ± 0.1 µM.

For `Cn1c(=O)[nH]c2nncnc2c1=O` [NC75], the “Effect on cell growth” value ([5]; MTT) was “little effect on cell growth” and the IC50 ([5]; MTT, 72 hours) was > 100 µM.

With `Cc1nc2c(=O)n(C)c(=O)nc-2n(C)n1` [Compound 35G8, 1,3,6-Trimethylpyrimido[5,4-e][1,2,4]triazine-5,7(1H,6H)-dione] the CHAC1 transcription [6] was 46 fold increase, the DDIT3 transcription [6] was 4 fold increase and the EGR1 transcription [6] was −5.65 fold change. It also gave an HSPA5 transcription [6] of 8 fold increase, an IRS2 transcription [6] of 12 fold increase and an ITGA3 transcription [6] of −3.89 fold change. It also gave a TMEM74 transcription [6] of 28 fold increase, a TRIB3 transcription [6] of 23 fold increase and a TXN expression [6] of 2 fold increase. For the same compound, the TXNIP expression [6] was 7.4 fold decrease, the TXNIP transcription [6] was −7.40 fold change and the TXNRD1 expression [6] was 9 fold increase. The “Effect of N-acetyl-cysteine (NAC) on cytotoxicity of 35G8” value ([7]; NAC added at the same time as 35G8) was “did not affect”, the “Protection from 35G8-induced cell death by necrostatin-1 pretreatment” value ([7]; Necrostatin-1 added 1 hour prior to 35G8) was “did not protect” and the “Protection from 35G8-induced cell death by Z-VAD-FMK pretreatment” value ([7]; Z-VAD-FMK added 1 hour prior to 35G8) was “did not protect”. For the same compound, the IC50 [1] was 0.17 ± 0.01 µM, the “Cleaved LC3B expression” value ([8]; 2 μM) was “increased significantly” and the DDIT3 protein expression ([8]; 2 μM) was “increased”. The “Expression of ATG3, ATG5, ATG7 and beclin 1” value ([8]; 2 μM) was “did not change”, the “GRP78 (HSPA5) protein expression” value ([8]; 2 μM) was “increased” and the HMOX1 protein expression ([8]; 1 or 2 μM) was “parallel increases”. The SLC7A11 protein expression ([8]; 1 or 2 μM) was “parallel increases”, the IC50 [2] was 2 ± 0.6 µM and the IC50 [3] was 0.8 ± 0.2 µM. The IC50 [4] was 3.9 ± 0.1 µM, the “Effect on thermal stability of GRP78 (CETSA)” value [9] was “little effect” and the “Effect on degradation of GSTO1 (DARTS)” value [10] was “no effect”. For the same compound, the IC50 [11] was 2.2 ± 0.7 µM, the “Effect on degradation of GRP78 (DARTS)” value [12] was “no effect” and the IC50 ([5]; Homo sapiens, U-87 MG, 72 h) was 1.1 ± 0.2 µM. For the same compound, the ROS induction [13] was “maximal ROS induction”, the “Effect on thermal stability of PDI (CETSA)” value [14] was “destabilized” and the “Effect on thermal stability of GSTO1 (CETSA)” value [15] was “stabilize”. The “Protection of PDI from pronase proteolysis (DARTS)” value [16] was “protected”.

For `Cn1nc(Cc2ccccc2)nc2c(=O)n(C)c(=O)nc1-2` [Compound 4c, 3-Benzyl-1,6-dimethylpyrimido[5,4-e][1,2,4]triazine-5,7(1H,6H)-dione], the IC50 [1] was 0.33 ± 0.04 µM, the IC50 [2] was 8.2 ± 2.5 µM and the IC50 [3] was > 30 µM. It also gave an IC50 [4] of 24 ± 7.4 µM and an IC50 ([5]; Homo sapiens, U-87 MG, 72 h) of 12.7 ± 3.7 µM.

In the case of `Cn1nc(-c2ccc([N+](=O)[O-])cc2)nc2c(=O)n(C)c(=O)nc1-2` [Compound 4f, 1,6-Dimethyl-3-(4-nitrophenyl)pyrimido[5,4-e][1,2,4]triazine-5,7(1H,6H)-dione], the IC50 [1] is reported as 0.24 ± 0.04 µM, the IC50 [2] is reported as 1.1 ± 0.2 µM and the IC50 [3] is reported as 4.9 ± 1.2 µM. For the same compound, the IC50 [4] was 6.2 ± 1.6 µM and the IC50 ([5]; Homo sapiens, U-87 MG, 72 h) was 1.8 ± 0.7 µM.

In the case of `Cc1nn(C)c2nc(=O)n(C)c(=O)c-2[n+]1[O-]` [NC79], the “Effect on cell growth” value ([5]; MTT) is reported as “little effect on cell growth” and the IC50 ([5]; MTT, 72 hours) is reported as > 100 µM.

In the case of `O=C(C1CC1)N1CCN(Cn2sc3ccccc3c2=O)CC1` [LOC14], the EC50 [17] is listed as 0.5 µM.

With `Cn1nc(-c2ccccc2)nc2c(=O)n(C)c(=O)nc1-2` [Compound 4b, 1,6-Dimethyl-3-phenylpyrimido[5,4-e][1,2,4]triazine-5,7(1H,6H)-dione] the IC50 [1] was 0.39 ± 0.03 µM, the IC50 [2] was 1.8 ± 0.4 µM and the IC50 [3] was 3.7 ± 1.2 µM. For the same compound, the IC50 [4] was 4.6 ± 0.5 µM and the IC50 ([5]; Homo sapiens, U-87 MG, 72 h) was 3 ± 0.3 µM.

Work on `COc1ccc(-c2nc3c(=O)n(C)c(=O)nc-3n(C)n2)cc1` [Compound 4d, 3-(4-Methoxyphenyl)-1,6-dimethylpyrimido[5,4-e][1,2,4]triazine-5,7(1H,6H)-dione] yielded an IC50 [1] of 0.36 ± 0.05 µM, an IC50 [2] of 1.5 ± 0.4 µM and an IC50 [3] of 0.86 ± 0.04 µM. The IC50 [4] was 3.9 ± 0.6 µM and the IC50 ([5]; Homo sapiens, U-87 MG, 72 h) was 1.2 ± 0.2 µM.

Work on `COc1cccc(-c2nc3c(=O)n(C)c(=O)nc-3n(C)n2)c1` [Compound 4e, 3-(3-Methoxyphenyl)-1,6-dimethylpyrimido[5,4-e][1,2,4]triazine-5,7(1H,6H)-dione] yielded an IC50 [1] of 0.32 ± 0.01 µM, an IC50 [2] of 1.5 ± 0.1 µM and an IC50 [3] of 0.76 ± 0.22 µM. The IC50 [4] was 2.4 ± 0.6 µM and the IC50 ([5]; Homo sapiens, U-87 MG, 72 h) was 1.1 ± 0.2 µM.

With PACMA31 the IC50 [18] was 0.28 ± 0.04 µM, the IC50 [19] was 0.13 ± 0.07 µM and the IC50 [20] was 0.12 ± 0.1 µM. The IC50 [21] was 0.4 ± 0.1 µM, the “Effect on degradation of GSTO1 (DARTS)” value [10] was “no effect” and the “Effect on degradation of GRP78 (DARTS)” value [12] was “no effect”. For the same compound, the “Protection of PDI from pronase proteolysis (DARTS)” value [16] was “protected”.
